One compound from article PMC6843717 (ACS Omega, 2019) can be followed below.

This data set in a line: Plasma pharmacokinetics after single IP or PO dose. The format is in vivo, Balb/c mice. The procedure, abridged:
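Female BALB/c mice, 4–5 weeks old, acclimated 1 week. Single 10 mg/kg dose (0.1 mL in 12.5% ethanol/12.5% cremophor/75% PBS, pH 7.4), IP or oral gavage. Five mice per time point (0.08–12 h) bled by cardiac puncture into citrate. Plasma protein-precipitated and analysed by SFC-MS/MS (ESI+, m/z 339.1→179.9). λz by terminal log-linear regression; relative bioavailability PO vs IP.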

The mark [1] stands for this setting: female, BALB/c, mouse, plasma, ip, 10 mg/kg.
Setting [2] is: female, BALB/c, mouse, plasma, po, 10 mg/kg.
Setting [3] is: plasma, intraperitoneal 10 mg/kg, mean ± SEM.

Several values for one entry are separate records, joined by “and”; a condition that tells them apart may be missing. Identical values can stand only once.

What is called AUC(0-t) is the area under the concentration-time curve up to a stated or last time point. A higher AUC(0-t) goes with high exposure. What is called Cmax is the highest concentration seen after dosing. In general, MRT inf refers to the average time that molecules of a dose stay in the body. For orientation: Tmax means the time at which the peak concentration occurs. One may read the half-life as the time needed for the level to fall by half in the phase considered. Take `CCn1c2ccccc2c2cc(-n3nncc3-c3ccccc3)ccc21` [MBQ-167]: the “systemic clearance exceeds mean basal renal glomerular filtration rate in mice” value (GFR 12–18 mL/h) is recorded as ~10 fold. Moreover, the “systemic clearance adjusted by F” value (PO administration) is 136.5 mL/h. Also, the clearance (female, BALB/c, mouse, plasma, 10 mg/kg) was ~83.3 mL/min/kg. Moreover, under setting [1], the AUC(0-t) stood at 1640 ± 291 ng·h/mL, the highest level (Cmax) was 2970 ± 1380 ng/mL, the MRT inf was 1.9 ± 0.1 h and the Tmax came out at 0.22 ± 0.14 h. Under setting [1], this compound had a concentration at 30 min of 840 ng/mL and a half-life of 2.17 ± 0.06 h. Besides, under setting [2], the AUC(0-t) worked out at 585 ± 150 ng·h/mL, the highest level (Cmax) was 619 ± 195 ng/mL, the MRT inf was 1.9 ± 0.1 h and the Tmax came to 0.5 h. Further, under setting [2], the half-life was 2.6 ± 0.2 h. Besides, the “time to elimination from plasma and tissues” value (following administration by both routes) is 6 to 8 h. The “drug remaining in the bloodstream” value (from apparent volume of distribution vs blood volume 1.5–2.0 mL) was “less than 1%”. Also, under “maximum plasma concentration, same dosage”, the “plasma drug concentration lower after PO compared to IP” value is ~4.5 times. The “clearance rate as share of liver blood flow in the mouse” value (mouse, in vivo) is ~85%. Further, where the note is “oral gavage relative to IP, 10 mg/kg, mean ± SEM”, the “F (relative bioavailability)” value was 35% and 35 ± 3%. Also, under setting [3], the Cl/F was 129 mL/h and 129 ± 24 mL/h; the Kel is recorded as 0.320 ± 0.009 h^–^1. For the setting “plasma, oral gavage 10 mg/kg, mean ± SEM”, this compound had a Kel of 0.27 ± 0.02 h^–^1. Moreover, where the note is “plasma, oral gavage 10 mg/kg, mean ± SEM, 10 mg/kg”, the Cl/F is 390 mL/h and 390 ± 111 mL/h.
